Experimental data: PMC6957252 (Bioorganic & medicinal chemistry, 2016)

What was measured:
[1] = target: human TRPV1 heterologously expressed in Chinese hamster ovary (CHO) cells (Homo sapiens, UniProt Q8NER1); assay type: cell-based
Outline: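 45Ca2+ uptake in CHO cells heterologously expressing human TRPV1. […] Ki is calculated to account for competition between capsaicin and antagonist. In agonist mode, 300 nM capsaicin (saturating) defines maximal response, and absence or weakness of uptake is scored as no or weak effect. Values are mean ± SEM of at least three experiments.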

[2] = in vivo; cited from earlier work
[3] = neuropathic pain model; cited from earlier work
human TRPV1 = human TRPV1 (Homo sapiens, UniProt Q8NER1); experiment: binding competition assay with [3H]RTX; conditions: ratio of Ki versus 1S
Outline: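 Competition binding of [3H]RTX to human TRPV1 heterologously expressed in CHO cells. Binding affinity reported as Ki. Values are mean ± SEM of at least three experiments.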

Sequence of human TRPV1 heterologously expressed in Chinese hamster ovary (CHO) cells (Q8NER1 whole entry): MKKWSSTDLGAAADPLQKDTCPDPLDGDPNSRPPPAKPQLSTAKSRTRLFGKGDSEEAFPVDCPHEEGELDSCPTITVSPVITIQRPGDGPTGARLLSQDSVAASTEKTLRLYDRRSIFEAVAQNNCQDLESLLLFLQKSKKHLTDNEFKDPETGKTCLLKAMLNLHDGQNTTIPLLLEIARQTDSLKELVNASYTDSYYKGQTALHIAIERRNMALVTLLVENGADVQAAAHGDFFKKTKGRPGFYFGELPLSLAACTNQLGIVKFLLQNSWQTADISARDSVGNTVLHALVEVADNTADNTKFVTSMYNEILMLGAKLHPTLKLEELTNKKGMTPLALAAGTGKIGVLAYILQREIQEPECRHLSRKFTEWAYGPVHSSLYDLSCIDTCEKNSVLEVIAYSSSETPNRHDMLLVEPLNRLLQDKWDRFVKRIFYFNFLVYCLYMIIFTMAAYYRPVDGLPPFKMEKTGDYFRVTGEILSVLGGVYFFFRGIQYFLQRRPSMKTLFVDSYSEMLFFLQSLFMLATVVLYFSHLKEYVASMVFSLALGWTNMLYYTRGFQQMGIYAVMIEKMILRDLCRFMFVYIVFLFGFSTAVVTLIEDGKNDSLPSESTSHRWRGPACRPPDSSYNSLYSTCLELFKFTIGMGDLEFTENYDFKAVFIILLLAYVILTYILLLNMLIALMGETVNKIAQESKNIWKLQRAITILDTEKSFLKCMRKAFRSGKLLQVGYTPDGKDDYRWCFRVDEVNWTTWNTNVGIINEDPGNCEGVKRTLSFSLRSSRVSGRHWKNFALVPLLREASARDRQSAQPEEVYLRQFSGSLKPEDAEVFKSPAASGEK
Sequence of human TRPV1 (Q8NER1 whole entry): as above

COc1ccc(CN(c2nc(C(F)(F)F)ccc2CNC(=O)C(C)c2ccc(NS(C)(=O)=O)c(F)c2)S(=O)(=O)c2ccccc2)cc1 (stereo not shown) [Compound 19, 2-(3-Fluoro-4-(methylsulfonamido)phenyl)-N-((2-(N-(4-methoxybenzyl)phenyl-sulfonamido)-6-(trifluoromethyl)pyridin-3-yl)methyl)propanamide]
fold more potent antagonism than 12 ([1]; ratio of Ki(ant) versus 12): ca. 3 fold

CC1CCN(c2nc(C(F)(F)F)ccc2CNC(=O)C(C)c2ccc(NS(C)(=O)=O)c(F)c2)CC1 (stereo not shown) [Compound 1]
effect on capsaicin-induced hypothermia [2]: blocked capsaicin-induced hypothermia
antiallodynic activity [3]: potent antiallodynic activity

C[C@H](C(=O)NCc1ccc(C(F)(F)F)nc1N(Cc1ccccc1)S(=O)(=O)c1ccccc1)c1ccc(NS(C)(=O)=O)c(F)c1 [Compound 12S, (S)-N-((2-(N-Benzylphenylsulfonamido)-6-(trifluoromethyl)pyridin-3-yl)methyl)-2-(3-fluoro-4-(methylsulfonamido)phenyl)propanamide]
fold increase in binding affinity compared to 1S (human TRPV1): 5 fold
fold decrease in antagonism compared to 1S ([1]; ratio of Ki(ant) versus 1S): 1.5 fold

CC(C(=O)NCc1ccc(C(F)(F)F)nc1NS(=O)(=O)c1ccccc1)c1ccc(NS(C)(=O)=O)c(F)c1 (stereo not shown) [Compound 6, 2-(3-Fluoro-4-(methylsulfonamido)phenyl)-N-((2-(phenylsulfonamido)-6-(triflu-oromethyl)pyridin-3-yl)methyl)propanamide]
activity on hTRPV1 (in words) ([1]; binding affinity and antagonism, Table 1 series): little activity

CC(C(=O)NCc1ccc(C(F)(F)F)nc1N(Cc1ccccc1)S(=O)(=O)c1ccccc1)c1ccc(NS(C)(=O)=O)c(F)c1 (stereo not shown) [Compound 12, N-((2-(N-Benzylphenylsulfonamido)-6-(trifluoromethyl)pyridin-3-yl)methyl)-2-(3-fluoro-4-(methylsulfonamido)phenyl)propanamide]
fold reduction in antagonism compared to lead compound 1 ([1]; ratio of Ki(ant) versus compound 1): 2.5 fold
